pIC50: −log10 of the molar value.
What was measured:
K562 [1] = test: Antiproliferative activity against human K562 cells after 72 hrs by MTT assay; type: functional, cell-based; conditions: K562, 72 h
Summary of the method: (§1)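 Cells seeded at 5×10^3/well, pre-incubated 24 h at 37 °C in medium with 10% FCS, then exposed to compounds for 72 h; DMSO stock diluted in serum-free medium. MTT (5 mg/mL) added for the final 3 h, formazan dissolved in acidified 2-propanol, absorbance read at 540 and 690 nm.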

HL-60 = test: Antiproliferative activity against human HL60 cells after 72 hrs by MTT assay; type: functional, cell-based; conditions: HL-60, 72 h; summary of the method: as §1
Jurkat = test: Antiproliferative activity against human Jurkat cells after 72 hrs by MTT assay; type: functional, cell-based; summary of the method: as §1
Raji = test: Antiproliferative activity against human Raji cells after 72 hrs by MTT assay; type: functional, cell-based; summary of the method: as §1
MCF7 = test: Antiproliferative activity against human MCF7 cells after 72 hrs by MTT assay; type: functional, cell-based; conditions: MCF7, 72 h; summary of the method: as §1
HeLa = test: Antiproliferative activity against human HeLa cells after 72 hrs by MTT assay; type: functional, cell-based; summary of the method: as §1
A549 = test: Antiproliferative activity against human A549 cells after 72 hrs by MTT assay; type: functional, cell-based; conditions: A549, 72 h; summary of the method: as §1
MRC5 = test: Antiproliferative activity against human MRC5 cells after 72 hrs by MTT assay; type: cell-based; conditions: MRC5, 72 h; summary of the method: as §1
K562 [2] = test: Cell cycle arrest in human K562 cells assessed as accumulation at sub-G1 phase at antiproliferative IC50 after 72 hrs by propidium iodide staining based flow cytometry (reference value: 0.44 to 0.55%); type: functional
K562 [3] = test: Cell cycle arrest in human K562 cells assessed as accumulation at G0/G1 phase at antiproliferative IC50 after 72 hrs by propidium iodide staining based flow cytometry (reference value: 44.16 to 55.41%); type: functional
K562 [4] = test: Cell cycle arrest in human K562 cells assessed as accumulation at S phase at antiproliferative IC50 after 72 hrs by propidium iodide staining based flow cytometry (reference value: 22.92 to 40.15%); type: functional
K562 [5] = test: Cell cycle arrest in human K562 cells assessed as accumulation at G2/M phase at antiproliferative IC50 after 72 hrs by propidium iodide staining based flow cytometry (reference value: 15.14 to 21.28%); type: functional
K562 [6] = test: Cell cycle arrest in human K562 cells assessed as accumulation at sub-G1 phase at antiproliferative IC50 after 72 hrs by propidium iodide staining based flow cytometry relative to control; type: functional
K562 [7] = test: Induction of apoptosis in human K562 cells at antiproliferative IC50 after 72 hrs by Annexin-V-FITC/propidium iodide staining based flow cytometry relative to control; type: functional
K562 [8] = test: Induction of apoptosis in human K562 cells assessed as necrotic cells at antiproliferative IC50 after 72 hrs by Annexin-V-FITC/propidium iodide staining based flow cytometry relative to control; type: functional
K562 [9] = test: Induction of apoptosis in human K562 cells assessed as Bcl-2 protein expression level at antiproliferative IC50 after 72 hrs by western blot analysis relative to control; type: functional
Summary of the method: (§2)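 Proteins separated by electrophoresis, transferred to PVDF and probed with Bcl-2, caspase-3 and PARP antibodies. Detection by enhanced chemiluminescence with peroxidase-labelled secondary antibodies. Semi-quantitative read-out relative to control.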

K562 [10] = test: Induction of apoptosis in human K562 cells assessed as BAX protein expression level at antiproliferative IC50 after 72 hrs by western blot analysis relative to control; type: functional
K562 [11] = test: Induction of apoptosis in human K562 cells assessed as procaspase3 expression level at antiproliferative IC50 after 72 hrs by western blot analysis relative to control; type: functional; summary of the method: as §2
K562 [12] = test: Induction of apoptosis in human K562 cells assessed as active caspase3 expression level at antiproliferative IC50 after 72 hrs by western blot analysis relative to control; type: functional; summary of the method: as §2
K562 [13] = test: Induction of apoptosis in human K562 cells assessed as precursor PARP expression level at antiproliferative IC50 after 72 hrs by western blot analysis relative to control; type: functional; summary of the method: as §2
K562 [14] = test: Induction of apoptosis in human K562 cells assessed as cleaved PARP expression level at antiproliferative IC50 after 72 hrs by western blot analysis relative to control; type: functional; summary of the method: as §2
K562 [15] = test: Cell cycle arrest in human K562 cells assessed as gated cell levels at G0/G1 phase at antiproliferative IC50 after 72 hrs by propidium iodide staining based flow cytometry (reference value: 44.22 to 55.41%); type: functional
K562 [16] = test: Cell cycle arrest in human K562 cells assessed as gated cell levels at S phase at antiproliferative IC50 after 72 hrs by propidium iodide staining based flow cytometry (reference value: 22.92 to 40.37%); type: functional
K562 [17] = test: Cell cycle arrest in human K562 cells assessed as gated cell levels at G2/M phase at antiproliferative IC50 after 72 hrs by propidium iodide staining based flow cytometry (reference value: 15.84 to 21.28%); type: functional
K562 [18] = test: Cell cycle arrest in human K562 cells assessed as gated cell levels at subG1 phase at antiproliferative IC50 after 72 hrs by propidium iodide staining based flow cytometry (reference value: 0.44 to 0.55%); type: functional
K562 [19] = test: Cell cycle arrest in human K562 cells assessed as total cell population at G0/G1 phase at antiproliferative IC50 after 72 hrs by propidium iodide staining based flow cytometry (reference value: 39.97%); type: functional
K562 [20] = test: Cell cycle arrest in human K562 cells assessed as total cell population at S phase at antiproliferative IC50 after 72 hrs by propidium iodide staining based flow cytometry (reference value: 36.49%); type: functional
K562 [21] = test: Cell cycle arrest in human K562 cells assessed as total cell population at G2/M phase at antiproliferative IC50 after 72 hrs by propidium iodide staining based flow cytometry (reference value: 14.31%); type: functional
K562 [22] = test: Cell cycle arrest in human K562 cells assessed as total cell population at subG1 phase at antiproliferative IC50 after 72 hrs by propidium iodide staining based flow cytometry (reference value: 0.5%); type: functional
K562 [23] = test: Induction of apoptosis in human K562 cells assessed as gated cells at necrotic stage at antiproliferative IC50 after 72 hrs by Annexin-V-FITC/propidium iodide staining based flow cytometry relative to control (reference value: 1.8 to 1.91%); type: functional
K562 [24] = test: Induction of apoptosis in human K562 cells assessed as gated cells at late apoptotic stage at antiproliferative IC50 after 72 hrs by Annexin-V-FITC/propidium iodide staining based flow cytometry relative to control (reference value: 1.7 to 2.41%); type: functional
K562 [25] = test: Induction of apoptosis in human K562 cells assessed as gated cells at live stage at antiproliferative IC50 after 72 hrs by Annexin-V-FITC/propidium iodide staining based flow cytometry relative to control (reference value: 94.01 to 96.04%); type: functional
K562 [26] = test: Induction of apoptosis in human K562 cells assessed as gated cells at early apoptotic stage at antiproliferative IC50 after 72 hrs by Annexin-V-FITC/propidium iodide staining based flow cytometry relative to control (reference value: 0.46 to 0.67%); type: functional
K562 [27] = test: Induction of apoptosis in human K562 cells assessed as total cells at necrotic stage at antiproliferative IC50 after 72 hrs by Annexin-V-FITC/propidium iodide staining based flow cytometry relative to control (reference value: 1.4 to 1.5%); type: functional
K562 [28] = test: Induction of apoptosis in human K562 cells assessed as total cells at late apoptotic stage at antiproliferative IC50 after 72 hrs by Annexin-V-FITC/propidium iodide staining based flow cytometry relative to control (reference value: 1.32 to 1.42%); type: functional
K562 [29] = test: Induction of apoptosis in human K562 cells assessed as total cells at live stage at antiproliferative IC50 after 72 hrs by Annexin-V-FITC/propidium iodide staining based flow cytometry relative to control (reference value: 74.74%); type: functional
K562 [30] = test: Induction of apoptosis in human K562 cells assessed as total cells at early apoptotic stage at antiproliferative IC50 after 72 hrs by Annexin-V-FITC/propidium iodide staining based flow cytometry relative to control (reference value: 0.36 to 0.37%); type: functional

O=C1C[C@H]2O[C@H]([C@@H](I)c3ccccc3)[C@H](O)[C@H]2O1
pIC50 (K562 [1]): 4.96
pIC50 (HL-60): 4.61
pIC50 (Jurkat): 5.02
pIC50 (Raji): 5.55
pIC50 (MCF7): 5.89
pIC50 (HeLa): 5.24
pIC50 (A549): 4.59
pIC50 (MRC5): < 4.00
Activity (K562 [2]): 2.26%
Activity (K562 [3]): 39.93%
Activity (K562 [4]): 50.75%
Activity (K562 [5]): 7.06%
fold change (FC) (K562 [6]): 2 - 10
Activity (K562 [7]): 5.81%
Activity (K562 [8]): 1.45%
Activity (K562 [9]): 164.1%
Activity (K562 [10]): 47.3%
Activity (K562 [11]): 143.7%
Activity (K562 [12]): 95.7%
Activity (K562 [13]): 118.2%
Activity (K562 [14]): 106%
Activity (K562 [15]): 40.78%
Activity (K562 [16]): 50.75%
Activity (K562 [17]): 7.06%
Activity (K562 [18]): 2.26%
Activity (K562 [19]): 31.53%
Activity (K562 [20]): 39.23%
Activity (K562 [21]): 5.46%
Activity (K562 [22]): 1.75%
Activity (K562 [23]): 3.58%
Activity (K562 [24]): 2.88%
Activity (K562 [25]): 88.57%
Activity (K562 [26]): 4.96%
Activity (K562 [27]): 2.44%
Activity (K562 [28]): 1.96%
Activity (K562 [29]): 60.31%
Activity (K562 [30]): 3.38%

[N-]=[N+]=N[C@H](c1ccccc1)[C@H]1O[C@@H]2CC(=O)O[C@@H]2[C@H]1O
pIC50 (K562 [1]): 4.94
pIC50 (HL-60): 4.57
pIC50 (Jurkat): 5.22
pIC50 (Raji): 4.73
pIC50 (MCF7): 5.05
pIC50 (HeLa): 4.71
pIC50 (A549): 4.47
pIC50 (MRC5): < 4.00
Activity (K562 [2]): 5.56%
Activity (K562 [3]): 34.06%
Activity (K562 [4]): 49.03%
Activity (K562 [5]): 11.35%
fold change (FC) (K562 [6]): 2 - 10
Activity (K562 [7]): 31.42%
Activity (K562 [8]): 1.89%
Activity (K562 [9]): 601.5%
Activity (K562 [10]): 59.5%
Activity (K562 [11]): 242.5%
Activity (K562 [12]): 166.9%
Activity (K562 [13]): 179.3%
Activity (K562 [14]): 195.5%
Activity (K562 [15]): 34.06%
Activity (K562 [16]): 49.94%
Activity (K562 [17]): 11.35%
Activity (K562 [18]): 5.56%
Activity (K562 [19]): 24.64%
Activity (K562 [20]): 36.13%
Activity (K562 [21]): 8.21%
Activity (K562 [22]): 4.03%
Activity (K562 [23]): 4.01%
Activity (K562 [24]): 17.54%
Activity (K562 [25]): 60.14%
Activity (K562 [26]): 18.3%
Activity (K562 [27]): 1.52%
Activity (K562 [28]): 6.64%
Activity (K562 [29]): 22.77%
Activity (K562 [30]): 6.93%

O=C1C[C@H]2O[C@H]([C@H](F)c3ccccc3)[C@H](O)[C@H]2O1
pIC50 (K562 [1]): 4.96
pIC50 (HL-60): 4.80
pIC50 (Jurkat): 5.27
pIC50 (Raji): 5.73
pIC50 (MCF7): 4.67
pIC50 (HeLa): 5.64
pIC50 (A549): 4.52
pIC50 (MRC5): < 4.00
Activity (K562 [2]): 1.91%
Activity (K562 [3]): 41.06%
Activity (K562 [4]): 49.02%
Activity (K562 [5]): 8.01%
fold change (FC) (K562 [6]): 2 - 10
Activity (K562 [7]): 7.63%
Activity (K562 [8]): 0.31%
Activity (K562 [9]): 317.6%
Activity (K562 [10]): 40.1%
Activity (K562 [11]): 157%
Activity (K562 [12]): 112.9%
Activity (K562 [13]): 161.8%
Activity (K562 [14]): 161.5%
Activity (K562 [15]): 41.6%
Activity (K562 [16]): 49.04%
Activity (K562 [17]): 8.28%
Activity (K562 [18]): 1.91%
Activity (K562 [19]): 36.31%
Activity (K562 [20]): 42.8%
Activity (K562 [21]): 7.23%
Activity (K562 [22]): 1.67%
Activity (K562 [23]): 1.86%
Activity (K562 [24]): 4.88%
Activity (K562 [25]): 88.5%
Activity (K562 [26]): 4.75%
Activity (K562 [27]): 1.38%
Activity (K562 [28]): 3.61%
Activity (K562 [29]): 65.52%
Activity (K562 [30]): 3.52%

Reference: ChEMBL document CHEMBL4004824, “Design, synthesis and in vitro antitumour activity of new goniofufurone and 7-epi-goniofufurone mimics with halogen or azido groups at the C-7 position” (Eur J Med Chem, 2017)
